Laboratory results as given in ChEMBL document CHEMBL1152768, “4-Benzyloxy-gamma-sultone derivatives: discovery of a novel family of non-nucleoside inhibitors of human cytomegalovirus and varicella zoster virus” (J Med Chem, 2009).

How the values were obtained:
Human betaherpesvirus 5 [1] = experiment: Antiviral activity against HCMV Davis infected in human HEL cells assessed inhibition of virus-induced cytopathicity after 7 days postinfection; format: functional, organism-based; settings: Human betaherpesvirus 5, Davis, 168 h
How it was run: (§1)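 HEL fibroblasts were infected at 100 PFU. After 2 h, residual virus was removed and medium with test compound was added at several concentrations, in duplicate. Cells were incubated 7 days at 37 °C, fixed with ethanol and stained with Giemsa.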

Human betaherpesvirus 5 [2] = experiment: Antiviral activity against HCMV AD169 infected in human HEL cells assessed inhibition of virus-induced cytopathicity after 7 days postinfection; format: functional, organism-based; settings: Human betaherpesvirus 5, AD169, HEL, 168 h; how it was run: as §1
Human alphaherpesvirus 3 [3] = experiment: Antiviral activity against thymidine kinase expressing Varicella zoster virus Oka infected in human HEL cells assessed reduction in viral plaque formation; format: functional, organism-based; settings: Human alphaherpesvirus 3, Oka
How it was run: (§2)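 Confluent HEL cell monolayers were inoculated with VZV at 20 PFU per well. Residual virus was removed after 2 h, and compound was added at varying concentrations, in duplicate.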

Human alphaherpesvirus 3 [4] = experiment: Antiviral activity against thymidine kinase deficient Varicella zoster virus 07/1 infected in human HEL cells assessed reduction in viral plaque formation; format: functional, organism-based; settings: Human alphaherpesvirus 3, HEL; how it was run: as §2
[5] = Cytotoxicity against human HEL cells assessed as morphological alteration after 3 days; format: cell-based
How it was run: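 HEL cultures were examined under the microscope. MCC was recorded as the compound concentration causing a microscopically detectable alteration of normal cell morphology.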

[6] = Cytotoxicity against human HEL cells assessed as reduction of growth after 3 days; format: cell-based
How it was run: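 HEL cells were seeded at 5 × 10³ cells/well and grown 24 h before compound was added at different concentrations. After 3 days at 37 °C, cells were counted with a Coulter counter. CC50, the concentration halving growth relative to untreated controls, was read from plots of cell number (% of control) against concentration.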

Human betaherpesvirus 5 [7] = experiment: Antiviral activity against ganciclovir-resistant HCMV AD169 clone 4 infected in HEL cells assessed as inhibition of virus-induced cytopathicity; format: functional, organism-based; settings: Human betaherpesvirus 5, AD169, HEL
Human betaherpesvirus 5 [8] = experiment: Antiviral activity against foscarnet-resistant HCMV AD169 clone C infected in HEL cells assessed as inhibition of virus-induced cytopathicity; format: functional, organism-based; settings: Human betaherpesvirus 5, AD169, HEL
Human betaherpesvirus 5 [9] = experiment: Antiviral activity against cidofovir HCMV AD169 clone 5 infected in human HEL cells assessed as inhibition of virus-induced cytopathicity; format: functional, organism-based; settings: Human betaherpesvirus 5, AD169, HEL
Human betaherpesvirus 5 [10] = experiment: Antiviral activity against PMEDAP-resistant HCMV AD169 clone 4 infected in HEL cells assessed as inhibition of virus-induced cytopathicity; format: functional, organism-based; settings: Human betaherpesvirus 5, AD169, HEL
Human betaherpesvirus 5 [11] = experiment: Antiviral activity against HPMPA-resistant HCMV AD169 clone 2 mutant infected in HEL cells assessed as inhibition of virus-induced cytopathicity; format: functional, organism-based; settings: Human betaherpesvirus 5, AD169, HEL
Human betaherpesvirus 5 [12] = experiment: Antiviral activity against acyclovir-resistant HCMV AD169 clone 1 infected in HEL cells assessed as inhibition of virus-induced cytopathicity; format: functional, organism-based; settings: Human betaherpesvirus 5, AD169, HEL
Human betaherpesvirus 5 [13] = experiment: Antiviral activity against wild type HCMV AD169 infected in HEL cells assessed as inhibition of virus-induced cytopathicity; format: functional, organism-based; settings: Human betaherpesvirus 5, AD169, HEL
How it was run: (§3)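 HEL fibroblast cultures infected at 100 PFU input. After 2 h, residual virus was removed and compound-containing medium was added at varying concentrations, in duplicate. Cells were incubated 7 days at 37 °C, ethanol-fixed and Giemsa-stained, and cytopathicity was scored microscopically.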

Human betaherpesvirus 5 [14] = experiment: Antiviral activity against wild type HCMV Davis infected in HEL cells assessed as inhibition of virus-induced cytopathicity; format: functional, organism-based; settings: Human betaherpesvirus 5, Davis; how it was run: as §3

Row | EC50 (Human betaherpesvirus 5 [1]) | EC50 (Human betaherpesvirus 5 [2]) | EC50 (Human alphaherpesvirus 3 [3]) | EC50 (Human alphaherpesvirus 3 [4]) | SMILES | MCC at 72 h [5] | CC50 at 72 h [6] | EC50 (Human betaherpesvirus 5 [7]) | EC50 (Human betaherpesvirus 5 [8]) | EC50 (Human betaherpesvirus 5 [9]) | EC50 (Human betaherpesvirus 5 [10]) | EC50 (Human betaherpesvirus 5 [11]) | EC50 (Human betaherpesvirus 5 [12]) | EC50 (Human betaherpesvirus 5 [13]) | EC50 (Human betaherpesvirus 5 [14])
1 | 400 µM | > 400 µM | 10 µM | 10.5 µM | CCC1(Cc2ccccc2)OS(=O)(=O)CC1=O (centres undefined) | > 100 µM | 200 µM | – | – | – | – | – | – | – | –
2 | > 80 µM | > 80 µM | > 80 µM | > 80 µM | CCC1(Cc2ccccc2)OS(=O)(=O)C=C1OS(=O)(=O)c1ccc(C)cc1 (racemic) | 400 µM | 109 µM | – | – | – | – | – | – | – | –
3 | 235 µM | > 80 µM | 199 µM | 199 µM | CCC1(Cc2ccccc2)OS(=O)(=O)C=C1OCC#N (racemic) | > 400 µM | > 200 µM | – | – | – | – | – | – | – | –
4 | ≥ 5 µM | 20 µM | 6.4 µM | 7.3 µM | CCC1(Cc2ccccc2)OS(=O)(=O)C=C1OCc1ccc(C(C)(C)C)cc1 (racemic) | ≥ 400 µM | 200 µM | – | – | – | – | – | – | – | –
5 | 179 µM | > 400 µM | > 400 µM | > 400 µM | CCC1(Cc2ccccc2)OS(=O)(=O)C=C1OC(=O)c1ccccc1 (racemic) | > 400 µM | > 200 µM | – | – | – | – | – | – | – | –
6 | > 80 µM | > 80 µM | 59 µM | 52 µM | CCC1(Cc2ccccc2)OS(=O)(=O)C=C1OCC=C(C)C (racemic) | 400 µM | 112 µM | – | – | – | – | – | – | – | –
7 | 7.2 µM | 6.5 µM | > 3.2 µM | > 3.2 µM | CCC1(Cc2ccccc2)OS(=O)(=O)C=C1OCc1ccc(Cl)c(Cl)c1 (racemic) | ≥ 20 µM | 36.7 µM | – | – | – | – | – | – | – | –

Continued, compound first:

Row | SMILES | EC50 (Human betaherpesvirus 5 [1]) | EC50 (Human betaherpesvirus 5 [2]) | EC50 (Human alphaherpesvirus 3 [3]) | EC50 (Human alphaherpesvirus 3 [4]) | MCC at 72 h [5] | CC50 at 72 h [6] | EC50 (Human betaherpesvirus 5 [7]) | EC50 (Human betaherpesvirus 5 [8]) | EC50 (Human betaherpesvirus 5 [9]) | EC50 (Human betaherpesvirus 5 [10]) | EC50 (Human betaherpesvirus 5 [11]) | EC50 (Human betaherpesvirus 5 [12]) | EC50 (Human betaherpesvirus 5 [13]) | EC50 (Human betaherpesvirus 5 [14])
8 | CCC1(Cc2ccccc2)OS(=O)(=O)C=C1NCc1ccccc1 (centres undefined) | > 80 µM | > 80 µM | 37 µM | 32 µM | ≥ 80 µM | 92 µM | – | – | – | – | – | – | – | –
9 | O=C(O)P(=O)(O)O [FOSCARNET] | – | – | – | – | – | – | 20000 nM | 95 µM | 11000 nM | 63 µM | 13000 nM | 35000 nM | 13 µM | 11 µM
10 | Nc1ncnc2c1ncn2C[C@@H](CO)OCP(=O)(O)O | – | – | – | – | – | – | 2100 nM | 0.036 µM | 2100 nM | 0.12 µM | 1900 nM | 80 nM | 0.17 µM | 0.2 µM
11 | CCC1(Cc2ccccc2)OS(=O)(=O)C=C1OC (racemic) | > 400 µM | > 400 µM | 168 µM | 285 µM | > 400 µM | > 200 µM | – | – | – | – | – | – | – | –
12 | Nc1ccn(C[C@@H](CO)OCP(=O)(O)O)c(=O)n1 [CIDOFOVIR] | 0.5 µM | 0.3 µM | – | – | > 150 µM | 74 µM | 740 nM | 0.045 µM | 1000 nM | 0.092 µM | 550 nM | 95 nM | 0.076 µM | 0.069 µM
13 | Nc1nc(N)c2ncn(CCOCP(=O)(O)O)c2n1 [PMEDAP] | – | – | – | – | – | – | 1900 nM | 25 µM | 3500 nM | 37 µM | 820 nM | > 50000 nM | 8.4 µM | 7.7 µM
14 | CCC1(Cc2ccccc2)OS(=O)(=O)C=C1OCc1ccc([N+](=O)[O-])cc1 (racemic) | > 80 µM | > 400 µM | 80 µM | 54 µM | ≥ 80 µM | < 200 µM | – | – | – | – | – | – | – | –
15 | CCCC1(Cc2ccccc2)OS(=O)(=O)C=C1OCc1ccccc1 (racemic) | > 400 µM | > 400 µM | > 80 µM | > 400 µM | ≥ 400 µM | 200 µM | – | – | – | – | – | – | – | –
16 | CCC1(Cc2ccccc2)OS(=O)(=O)C=C1OC(c1ccccc1)c1ccccc1 (racemic) | > 400 µM | > 400 µM | > 80 µM | > 80 µM | ≥ 80 µM | > 200 µM | – | – | – | – | – | – | – | –
17 | CCC1(Cc2ccccc2)OS(=O)(=O)C=C1OCc1ccc(C(F)(F)F)cc1 (racemic) | 8 µM | 12 µM | 7.7 µM | 6.7 µM | ≥ 16 µM | 99 µM | – | – | – | – | – | – | – | –
